According to ChEMBL document CHEMBL1147933, “Conformationally restricted homotryptamines 3. Indole tetrahydropyridines and cyclohexenylamines as selective serotonin reuptake inhibitors” (Bioorg Med Chem Lett, 2007):
The source made the active and inactive calls. The rule behind the calls is not given here.

How the values were obtained:
[1] = target: T1, Sodium-dependent dopamine transporter (Homo sapiens, UniProt Q01959); experiment: Inhibition of human DAT at 1 uM
[2] = target: T2, Sodium-dependent noradrenaline transporter (Homo sapiens, UniProt P23975); experiment: Inhibition of human NET at 1 uM
T2 sequence (P23975 whole entry): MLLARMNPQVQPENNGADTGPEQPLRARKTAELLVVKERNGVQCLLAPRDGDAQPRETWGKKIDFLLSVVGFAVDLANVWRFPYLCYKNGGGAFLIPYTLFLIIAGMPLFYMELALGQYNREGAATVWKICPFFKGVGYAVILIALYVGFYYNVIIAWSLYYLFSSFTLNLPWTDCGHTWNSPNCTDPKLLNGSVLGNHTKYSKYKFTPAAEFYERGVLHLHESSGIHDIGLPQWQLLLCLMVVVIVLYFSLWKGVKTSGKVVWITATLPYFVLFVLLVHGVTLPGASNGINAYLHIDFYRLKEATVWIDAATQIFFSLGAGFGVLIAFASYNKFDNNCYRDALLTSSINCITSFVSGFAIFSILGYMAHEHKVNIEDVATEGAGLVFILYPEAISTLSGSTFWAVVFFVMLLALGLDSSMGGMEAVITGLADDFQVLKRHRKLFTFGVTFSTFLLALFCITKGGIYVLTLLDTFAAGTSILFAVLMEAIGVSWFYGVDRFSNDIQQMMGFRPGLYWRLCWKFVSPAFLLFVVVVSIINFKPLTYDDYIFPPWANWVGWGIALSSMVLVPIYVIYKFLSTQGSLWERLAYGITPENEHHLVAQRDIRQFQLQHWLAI

[3] = target: T3, Sodium-dependent serotonin transporter (Homo sapiens, UniProt P31645); experiment: Displacement of [3H]citalopram from human SERT expressed in HEK293 cells; format: cell-based
T3 sequence (P31645 whole entry): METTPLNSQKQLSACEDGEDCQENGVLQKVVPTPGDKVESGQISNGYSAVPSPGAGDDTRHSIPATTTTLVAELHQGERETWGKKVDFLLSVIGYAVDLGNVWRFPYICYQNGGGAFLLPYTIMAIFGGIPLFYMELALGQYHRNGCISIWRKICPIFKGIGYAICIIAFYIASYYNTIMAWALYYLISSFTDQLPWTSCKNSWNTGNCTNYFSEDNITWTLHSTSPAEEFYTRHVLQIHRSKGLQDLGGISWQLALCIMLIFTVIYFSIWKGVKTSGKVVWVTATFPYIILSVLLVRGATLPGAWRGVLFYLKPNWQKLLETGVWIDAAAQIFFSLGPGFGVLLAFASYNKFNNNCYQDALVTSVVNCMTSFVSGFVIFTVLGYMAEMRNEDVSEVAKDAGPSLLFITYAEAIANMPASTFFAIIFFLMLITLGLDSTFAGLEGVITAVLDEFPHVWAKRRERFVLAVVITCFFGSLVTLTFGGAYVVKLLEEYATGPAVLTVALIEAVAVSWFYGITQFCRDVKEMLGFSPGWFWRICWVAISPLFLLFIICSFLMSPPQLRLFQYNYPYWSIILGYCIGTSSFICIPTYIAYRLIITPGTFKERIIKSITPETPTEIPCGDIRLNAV
How it was run: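 Membrane homogenates from HEK-293 cells stably expressing human SERT, incubated 1 h at 25 °C with 2 nM [3H]citalopram (85 Ci/mmol) and increasing test concentrations. Non-specific binding defined with 10 µM fluoxetine. Specific binding plotted against −log drug concentration, and the midpoint of the displacement curve was taken as IC50.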

[4] = target: T1, Sodium-dependent dopamine transporter; experiment: Displacement of [125I]RTI-55 from human DAT expressed in HEK293 cells; format: cell-based
How it was run: (§1)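 Membrane homogenates from HEK-293 cell lines stably transfected with the human transporter, incubated with 125I ligands: [125I]RTI-55 for SERT (260 pM) and DAT (125 pM), and custom [125I]nisoxetine for NET (300 pM). Reactions run in 384-well format and filter-harvested. IC50 taken from a 20-point concentration curve in a single experiment.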

[5] = target: T2, Sodium-dependent noradrenaline transporter; experiment: Displacement of [125I]Nisoxetine from human NET expressed in HEK293 cells; format: cell-based; how it was run: as §1
[6] = target: T3, Sodium-dependent serotonin transporter; experiment: Displacement of [125I]RTI-55 from human SERT expressed in HEK293 cells; format: cell-based; how it was run: as §1
Rattus norvegicus [7] = experiment: Increase in fluoxetine-induced serotonin concentration in rat frontal cortex by microdialysis at 1 mg/kg, ip; format: functional, organism-based; parameters: dose 1 mg/kg
Rattus norvegicus [8] = experiment: Increase in fluoxetine-induced serotonin concentration in rat frontal cortex by microdialysis at 10 mg/kg, po; format: functional, organism-based; parameters: dose 10 mg/kg

T1 sequence (Q01959 whole entry): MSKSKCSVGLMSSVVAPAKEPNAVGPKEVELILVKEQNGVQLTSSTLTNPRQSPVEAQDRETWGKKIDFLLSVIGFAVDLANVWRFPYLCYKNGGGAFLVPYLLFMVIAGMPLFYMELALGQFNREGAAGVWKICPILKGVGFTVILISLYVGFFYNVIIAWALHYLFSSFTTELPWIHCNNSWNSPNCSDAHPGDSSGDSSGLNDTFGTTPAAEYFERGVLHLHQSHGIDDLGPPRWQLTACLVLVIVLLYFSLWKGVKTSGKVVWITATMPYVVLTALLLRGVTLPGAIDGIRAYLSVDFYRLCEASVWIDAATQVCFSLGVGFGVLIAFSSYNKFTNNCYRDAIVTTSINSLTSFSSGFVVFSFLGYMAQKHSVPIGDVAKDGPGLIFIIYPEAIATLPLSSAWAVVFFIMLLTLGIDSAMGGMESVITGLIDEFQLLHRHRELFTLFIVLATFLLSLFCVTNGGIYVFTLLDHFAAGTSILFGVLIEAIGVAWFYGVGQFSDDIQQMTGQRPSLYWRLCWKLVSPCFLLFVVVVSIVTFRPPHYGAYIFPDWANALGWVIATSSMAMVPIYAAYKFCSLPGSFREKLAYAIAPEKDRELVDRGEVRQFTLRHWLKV

| SMILES | inhibition [1] | inhibition [2] | IC50 [3] | other results |
| --- | --- | --- | --- | --- |
| CN(C)C1CC=C(c2c[nH]c3ccc(Cl)cc23)CC1 (stereo not given) | 16% | 34% | 0.019 µM |  |
| CN(C)C1CC=C(c2c[nH]c3ccc(F)cc23)CC1 (stereo not given) | 23% | 35% | 0.014 µM |  |
| Cc1ccc2[nH]cc(C3=CCN(C)CC3)c2c1 |  |  | 0.91 µM |  |
| CN(C)C1CC=C(c2c[nH]c3ccccc23)CC1 (stereo not given) | 67% | 70% | 0.0031 µM |  |
| CN(C)C1CC=C(c2c[nH]c3ccc(C#N)cc23)CC1 (stereo not given) | 71% | 90% | 0.0016 µM | IC50 [4]: 0.097 µM; IC50 [5]: 0.057 µM; IC50 [6]: 0.00034 µM; Activity (Rattus norvegicus [7]): Active; Activity (Rattus norvegicus [8]): Active |
| CN1CC=C(c2c[nH]c3ccc([N+](=O)[O-])cc23)CC1 | 73% | 27% | 0.04 µM |  |
| CN1CC=C(c2c[nH]c3ccc(Br)cc23)CC1 |  |  | 0.21 µM |  |
| COc1ccc2[nH]cc(C3=CCC(N(C)C)CC3)c2c1 (stereo not given) |  |  | 0.15 µM |  |
| CN1CC=C(c2c[nH]c3ccc(Cl)cc23)CC1 |  |  | 0.24 µM |  |
| COc1ccc2[nH]cc(C3=CCN(C)CC3)c2c1 |  |  | 0.73 µM |  |
| CN1CC=C(c2c[nH]c3ccc(C#N)cc23)CC1 | 56% | 15% | 0.019 µM |  |
| CN(C)C1CC=C(c2c[nH]c3ccc(Br)cc23)CC1 (stereo not given) | 95% | 99% | 0.0053 µM |  |
| CN(C)[C@H]1CC=C(c2c[nH]c3ccc(C#N)cc23)CC1 |  |  | 0.00072 µM | IC50 [4]: 0.29 µM; IC50 [5]: 0.39 µM; IC50 [6]: 0.0004 µM |
| CN(C)C1CC=C(c2c[nH]c3ccc([N+](=O)[O-])cc23)CC1 (stereo not given) | 74% | 81% | 0.001 µM |  |
| CN1CC=C(c2c[nH]c3ccc(F)cc23)CC1 |  |  | 0.16 µM |  |
| CN1CC=C(c2c[nH]c3ccccc23)CC1 |  |  | 0.69 µM |  |
| Cc1ccc2[nH]cc(C3=CCC(N(C)C)CC3)c2c1 (stereo not given) |  |  | 0.77 µM |  |
| CN(C)[C@@H]1CC=C(c2c[nH]c3ccc(C#N)cc23)CC1 |  |  | 0.0011 µM | IC50 [4]: 0.08 µM; IC50 [5]: 0.037 µM; IC50 [6]: 0.00056 µM |
